Data on 8 compounds can be found in ChEMBL document CHEMBL5120943, “Discovery of Novel Pyrazolopyrimidines as Potent, Selective, and Orally Bioavailable Inhibitors of ALK2” (ACS Med Chem Lett, 2022).

Molecules are shown by their SMILES. A value given as a limit tells only on which side of the number the result lay.

Test [1] addresses T1, Activin receptor type-1 (Homo sapiens, UniProt Q04771).
T1 sequence (Q04771 whole entry): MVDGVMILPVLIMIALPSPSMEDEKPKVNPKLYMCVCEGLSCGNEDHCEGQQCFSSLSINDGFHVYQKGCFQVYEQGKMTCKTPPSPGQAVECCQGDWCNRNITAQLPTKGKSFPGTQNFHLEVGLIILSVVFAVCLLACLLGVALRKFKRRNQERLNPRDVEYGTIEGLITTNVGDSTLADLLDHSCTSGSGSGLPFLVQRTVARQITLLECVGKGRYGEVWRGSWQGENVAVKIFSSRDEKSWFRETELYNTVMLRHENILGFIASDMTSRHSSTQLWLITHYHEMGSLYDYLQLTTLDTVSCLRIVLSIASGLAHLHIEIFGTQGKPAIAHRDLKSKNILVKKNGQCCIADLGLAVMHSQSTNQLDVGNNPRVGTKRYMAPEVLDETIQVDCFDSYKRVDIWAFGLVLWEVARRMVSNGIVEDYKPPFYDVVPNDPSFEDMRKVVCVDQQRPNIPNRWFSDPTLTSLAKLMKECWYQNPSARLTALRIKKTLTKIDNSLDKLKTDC
Kind of test: Inhibition of human recombinant N-terminal GST tagged ALK2 (147 to end residues) expressed in baculovirus infected in Sf9 cells assessed as loss of peptide phosphorylation activity using peptide substrate in presence of ATP and measured after 3 hrs by HTRF assay. An outline of the steps:
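HTRF activity assay measuring loss of ALK2 phosphorylation of a peptide substrate. IC50 values were determined.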
(Time-resolved FRET reads energy transfer from a long-lived donor to a nearby acceptor.)

For test [2], the target named is T1, Activin receptor type-1. The test is described as follows: Inhibition of ALK2 in human HeLa cells assessed as reduction in BMP-7 induced SMAD1 phosphorylation incubated for 1 hr followed BMP-7 stimulation for 30 mins by HTRF assay. Format: cell-based. An outline of the steps: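 HeLa cells were stimulated with BMP7. Inhibition of BMP7-induced SMAD1 phosphorylation was read by HTRF and an IC50 was derived.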

The target of a further test is T2, Hepcidin (Homo sapiens, UniProt P81172).
T2 sequence (P81172 whole entry): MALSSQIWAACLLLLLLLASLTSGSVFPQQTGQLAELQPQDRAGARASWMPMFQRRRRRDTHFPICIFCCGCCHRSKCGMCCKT
Kind of test: Inhibition of Hepcidin in human Huh-7 cells assessed as inhibition of BMP-7 induced hepcidin production incubated for 16 to 24 hrs by ELISA method. Format: cell-based. An outline of the steps: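 Huh7 liver cells were stimulated with BMP7. Inhibition of secreted hepcidin was measured and an IC50 was derived.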

`C[C@@H]1CN(c2ccc(-c3n[nH]c4cnc(N5[C@H](C)CN(C(=O)N(C)C)C[C@@H]5C)nc34)cn2)CCN1`: the IC50 was 6.4 nM on Activin receptor type-1 [1] and 350 nM at Activin receptor type-1 [2].

Take `C[C@@H]1CN(c2ccc(-c3n[nH]c4cnc(N5CCCCC5)cc34)cn2)CCN1`: the IC50 on Activin receptor type-1 [1] is 77 nM.

`C[C@@H]1CN(c2ccc(-c3n[nH]c4ccc(N5CCCCC5)nc34)cn2)CCN1`: the IC50 is 95 nM at Activin receptor type-1 [1] and more than 3000 nM at Activin receptor type-1 [2].

As to `COC(=O)N1C[C@@H](C)N(c2ncc3[nH]nc(-c4ccc(N5CCN(C)CC5)nc4)c3n2)[C@@H](C)C1`, the IC50 at Hepcidin is 58 nM.

On to `C[C@@H]1CN(c2ccc(-c3n[nH]c4cnc(N5[C@H](C)CCC[C@@H]5C)nc34)cn2)CCN1`, for which the values for the IC50 at Activin receptor type-1 [1] and on Activin receptor type-1 [2] were 2.5 nM and 384 nM, respectively.

`C[C@@H]1CN(c2ccc(-c3n[nH]c4cnc(N5CCCCC5)nc34)cn2)CCN1`: the IC50 on Activin receptor type-1 [1] is 8.1 nM.

Take `CC(C)C(=O)N1C[C@@H](C)N(c2ncc3[nH]nc(-c4ccc(N5CCN[C@H](C)C5)nc4)c3n2)[C@@H](C)C1`: the IC50 at Activin receptor type-1 [1] is 8 nM; at Activin receptor type-1 [2], 661 nM.

For `C[C@@H]1CN(c2ccc(-c3n[nH]c4cnc(N5[C@H](C)COC[C@@H]5C)nc34)cn2)CCN1`, the figures for the IC50 on Activin receptor type-1 [1] and at Activin receptor type-1 [2] were 23 nM and 245 nM, respectively.

By IC50 is commonly meant the concentration that gives 50% inhibition.
